Measured values from ChEMBL document CHEMBL1687851, “Dolabellanes with antibacterial activity from the brown alga Dilophus spiralis” (2011).
In brackets after ≈: the same amount, converted by molar mass.

How the values were obtained:
Staphylococcus aureus [1] = test: Antibacterial activity against 5 x 10^5 CFU/ml epidemic methicillin-resistant Staphylococcus aureus EMRSA-15 after 18 hrs by MTT assay; type: functional; settings: EMRSA-15, 18 h
In short: (§1)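 Strains grown on nutrient agar 24 h at 37 °C; inoculum adjusted to 0.5 McFarland in normal saline. Compounds dissolved in DMSO, diluted in Mueller-Hinton broth to a 512 μg/mL starting concentration, then two-fold serially diluted in MHB supplemented with Mg2+ (10 mg/L) and Ca2+ (20 mg/L). Incubated 18 h at 37 °C; MIC read as lowest concentration with no visible growth, confirmed by MTT (20 min, 37 °C). Triplicates.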

Staphylococcus aureus [2] = test: Antibacterial activity against 5 x 10^5 CFU/ml epidemic methicillin-resistant Staphylococcus aureus EMRSA-16 after 18 hrs by MTT assay; type: functional; settings: EMRSA-16, 18 h; in short: as §1
Staphylococcus aureus [3] = test: Antibacterial activity against 5 x 10^5 CFU/ml macrolide-resistant Staphylococcus aureus RN4220 expressing MsrA macrolide efflux protein after 18 hrs by MTT assay; type: functional; settings: RN4220, 18 h; in short: as §1
Staphylococcus aureus [4] = test: Antibacterial activity against 5 x 10^5 CFU/ml multi-drug-resistant Staphylococcus aureus SA1199B expressing NorA quinolone efflux protein after 18 hrs by MTT assay; type: functional; in short: as §1
Staphylococcus aureus [5] = test: Antibacterial activity against 5 x 10^5 CFU/ml multi-drug-resistant Staphylococcus aureus XU212 expressing TetK tetracycline efflux protein after 18 hrs by MTT assay; type: functional; settings: XU212, 18 h; in short: as §1
Staphylococcus aureus [6] = test: Antibacterial activity against 5 x 10^5 CFU/ml Staphylococcus aureus ATCC 25923 after 18 hrs by MTT assay; settings: ATCC 25923, 18 h

SMILES | MIC (Staphylococcus aureus [1]) [µg/mL] | MIC (Staphylococcus aureus [2]) [µg/mL] | MIC (Staphylococcus aureus [3]) [µg/mL] | MIC (Staphylococcus aureus [4]) [µg/mL] | MIC (Staphylococcus aureus [5]) [µg/mL] | MIC (Staphylococcus aureus [6]) [µg/mL]
CCn1cc(C(=O)O)c(=O)c2cc(F)c(N3CCNCC3)cc21 [NORFLOXACIN] | 0.5 (≈ 1.57 µM) | 128 (≈ 401 µM) | 0.5 (≈ 1.57 µM) | 32 (≈ 100 µM) | 8 (≈ 25.1 µM) | 0.5 (≈ 1.57 µM)
C/C1=C\CC[C@@H](C)/C=C/[C@@]2(C)CC[C@@H](C(C)(C)O)[C@@H]2CC1 | 64 (≈ 220 µM) | 16 (≈ 55.1 µM) | 64 (≈ 220 µM) | 64 (≈ 220 µM) | 64 (≈ 220 µM) | 64 (≈ 220 µM)
C=C(C)[C@H]1CC(=O)[C@]2(C)C[C@@H]3O[C@@]3(C)CC/C=C(\C)CC[C@@H]12 | > 128 | > 128 | 128 (≈ 423 µM) | > 128 | > 128 | > 128
C=C(C)[C@@H]1CC(=O)[C@]2(C)C/C=C(\C)CC/C=C(\C)CC[C@@H]12 | > 128 | > 128 | > 128 | > 128 | > 128 | > 128
C/C1=C\C[C@@]2(C)CC[C@@](O)(C(C)C)[C@@H]2CC/C(C)=C/CC1 | 8 (≈ 27.5 µM) | 8 (≈ 27.5 µM) | 8 (≈ 27.5 µM) | 16 (≈ 55.1 µM) | 16 (≈ 55.1 µM) | 8 (≈ 27.5 µM)
C=C(C)[C@H]1C[C@H](OC(C)=O)[C@]2(C)C[C@@H]3O[C@@]3(C)CC/C=C(\C)CC[C@@H]12 | 128 (≈ 369 µM) | 32 (≈ 92.3 µM) | 64 (≈ 185 µM) | 64 (≈ 185 µM) | 128 (≈ 369 µM) | 32 (≈ 92.3 µM)
C=C(C)[C@H]1CC(=O)[C@]2(C)C/C=C(\C)CC[C@@H]3O[C@@]3(C)CC[C@@H]12 | > 128 | > 128 | > 128 | > 128 | > 128 | > 128
C=C(C)[C@H]1CC(=O)[C@]2(C)C/C=C(/C)CC/C=C(\C)CC[C@@H]12 | > 128 | > 128 | > 128 | > 128 | > 128 | > 128
C=C(C)[C@H]1CC(=O)[C@]2(C)C/C=C(\C)CC/C=C(\C)CC[C@@H]12 | > 128 | 16 (≈ 55.9 µM) | > 128 | 128 (≈ 447 µM) | > 128 | > 128
C=C(C)[C@@H]1CC[C@]2(C)/C=C/[C@H](C)CC/C=C(\C)CC[C@@H]12 | > 128 | > 128 | > 128 | > 128 | > 128 | > 128
C=C(C)[C@H]1C[C@H](O)[C@]2(C)C/C=C(\C)CC/C=C(\C)CC[C@@H]12 | 64 (≈ 222 µM) | 8 (≈ 27.7 µM) | 64 (≈ 222 µM) | 32 (≈ 111 µM) | 64 (≈ 222 µM) | 128 (≈ 444 µM)
C/C1=C\C[C@@]2(C)CC[C@H](C(C)(C)O)[C@@H]2CC/C(C)=C/CC1 | 32 (≈ 110 µM) | 8 (≈ 27.5 µM) | 64 (≈ 220 µM) | 32 (≈ 110 µM) | 64 (≈ 220 µM) | 32 (≈ 110 µM)
C=C(C)[C@H]1C[C@@H](O)[C@]2(C)C/C=C(\C)CC/C=C(\C)CC[C@@H]12 | 2 (≈ 6.93 µM) | 2 (≈ 6.93 µM) | 4 (≈ 13.9 µM) | 2 (≈ 6.93 µM) | 4 (≈ 13.9 µM) | 4 (≈ 13.9 µM)
C=C(C)[C@H]1CC(=O)[C@]2(C)C/C=C(/C)CC[C@@H]3O[C@@]3(C)CC[C@@H]12 | > 128 | > 128 | > 128 | > 128 | > 128 | > 128
C=C(C)[C@H]1CC[C@]2(C)C/C=C(\C)CC/C=C(\C)CC[C@@H]12 | 128 (≈ 470 µM) | 16 (≈ 58.7 µM) | 128 (≈ 470 µM) | 128 (≈ 470 µM) | 128 (≈ 470 µM) | 64 (≈ 235 µM)
C=C(C)[C@H]1CC[C@]2(C)C[C@@H]3O[C@@]3(C)CC/C=C(\C)CC[C@@H]12 | > 128 | 32 (≈ 111 µM) | > 128 | > 128 | > 128 | > 128
C=C(C)[C@H]1C[C@H](OC(C)=O)[C@]2(C)C/C=C(\C)CC/C=C(\C)CC[C@@H]12 | > 128 | > 128 | > 128 | > 128 | > 128 | > 128
C=C(C)[C@H]1CC[C@]2(C)C/C=C(\C)CC[C@@H]3O[C@@]3(C)CC[C@@H]12 | 128 (≈ 444 µM) | 4 (≈ 13.9 µM) | > 128 | > 128 | > 128 | > 128
CC(=O)O[C@H]1C/C(C)=C/CC[C@@H](C)/C=C/[C@@]2(C)CC[C@@H](C(C)(C)O)[C@H]12 | > 128 | 64 (≈ 184 µM) | > 128 | > 128 | > 128 | > 128
